Active and inactive are the calls of the source. The rule behind the calls is not given here.
Assays:
[1] = test system: Cerebellar granule neurone; assay: Neuroprotective activity against glutamate/glycine-induced excitotoxicity in rat primary Cerebellar granule neurone at 25 uM preincubated for 6 hrs measured after 24 hrs by MTT assay; assay type: functional, tissue-based
Summary of the method: (§1)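 Primary rat cerebellar granule neurons at 8 DIV pretreated 6 h with compound (5, 10, 25 μM), then 100 μM glutamate/10 μM glycine added for a further 24 h with compound present. Viability was read by MTT, expressed as % of control. Values are mean SE of at least four experiments, each in triplicate.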

Olineu [2] = assay: Induction in mouse Oli-neu cell differentiation to oligodendrocytes assessed as decrease in cell number at 5 uM after 48 hrs; assay type: functional
Summary of the method: (§2)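 Oli-Neu cells (immortalized mouse oligodendrocyte precursors) exposed to 5 μM compound for 48 h. Proliferation was scored by cell counting and differentiation by filament length. Values are % of control, mean SE of at least three experiments, one-way ANOVA with Bonferroni.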

N9 (Mus musculus) [3] = assay: Immunomodulatory activity in LPS treated mouse N9 microglial cells assessed as reduction in nitrite level at 0.5 uM preincubated for 6 hrs by Griess reagent assay; details: time 24.0 hrs
[4] = test system: Cerebellar granule neurone; assay: Neuroprotective activity against glutamate/glycine-induced excitotoxicity in rat primary Cerebellar granule neurone at 10 uM preincubated for 6 hrs measured after 24 hrs by MTT assay; assay type: functional, tissue-based; summary of the method: as §1
N9 (Mus musculus) [5] = assay: Immunomodulatory activity in LPS treated mouse N9 microglial cells assessed as shift in M1 neurotoxic phenotype to M2 neuroprotective by measuring TREM2 expression level at 0.5 uM preincubated for 6 hrs by western blot analysis
Olineu [6] = assay: Induction in mouse Oli-neu cell differentiation to oligodendrocytes assessed as increase in filament length at 5 uM after 48 hrs; assay type: functional; summary of the method: as §2
[7] = target: T1, Histone deacetylase (Homo sapiens) (UniProt Q13547+O15379+Q9UBN7+Q92769+Q9UQL6+Q8WUI4+Q9BY41+Q96DB2+P56524+Q9UKV0+Q969S8); assay: Inhibition of HDAC in human medulloblastoma (DAOY) cells assessed as increase in acetylated histone levels at 0.5 mM after 48 hrs by densitometric analysis
Summary of the method: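 HDAC inhibition in human DAOY medulloblastoma cells was read as acetylated histone H3 by immunoblot densitometry. […] Values are mean SD of three independent experiments, Newman–Keuls after ANOVA versus vehicle.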

N9 (Mus musculus) [8] = assay: Immunomodulatory activity in LPS treated mouse N9 microglial cells assessed as shift in M1 neurotoxic phenotype to M2 neuroprotective by measuring decrease in iNOS expression level at 0.5 uM preincubated for 6 hrs by western blot analysis
[9] = test system: Cerebellar granule neurone; assay: Neuroprotective activity against glutamate/glycine-induced excitotoxicity in rat primary Cerebellar granule neurone at 5 uM preincubated for 6 hrs measured after 24 hrs by MTT assay; assay type: functional, tissue-based; summary of the method: as §1
[10] = target: T1, Histone deacetylase (Homo sapiens); assay: Inhibition of HDAC in human medulloblastoma (DAOY) cells assessed as increase in acetylated histone levels at […] after 48 hrs by densitometric analysis
Olineu [11] = assay: Induction in mouse Oli-neu cell differentiation to oligodendrocytes assessed as decrease in Olig2 expression at 5 uM after 48 hrs by Western blot analysis
Olineu [12] = assay: Induction in mouse Oli-neu cell differentiation to oligodendrocytes assessed as increase in CNPase expression at 5 uM after 72 hrs by Western blot analysis; assay type: functional
Summary of the method: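 Oli-Neu cells exposed to 5 μM compound; Olig2 was assessed at 48 h and CNPase at 72 h. Values are % of control, mean SE of at least three experiments, one-way ANOVA with Bonferroni.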

inhibition [7] | inhibition [10] | Compound | Activity [1] | Activity (Olineu [2]) | inhibition (N9 (Mus musculus) [3]) | Activity [4] | inhibition (N9 (Mus musculus) [5]) | Activity (Olineu [6]) | inhibition (N9 (Mus musculus) [8]) | Activity [9] | Activity (Olineu [11]) | Activity (Olineu [12])
 |  | CC/C=C\C/C=C\C/C=C\CCCCCCCC(=O)O | inactive |  |  |  |  |  |  |  |  | 
Active | Active | CC/C=C\C/C=C\C/C=C\CCCCCCCC(=O)NCCOC(=O)C(CCC)CCC | inactive | Active | Active | Active | inactive | Active | Active | Active | Active | 
Active | Active | CC/C=C\C/C=C\C/C=C\CCCCCCCC(=O)NCCNC(=O)C(CCC)CCC | inactive | Active | Active | Active | inactive | Active | Active | Active | Active | Active
 | Active | CCCC(CCC)C(=O)O | inactive | Active |  | inactive |  |  |  | inactive |  | Active

Reference: ChEMBL document CHEMBL4665897, “α-Linolenic Acid-Valproic Acid Conjugates: Toward Single-Molecule Polypharmacology for Multiple Sclerosis” (ACS Med Chem Lett, 2020)
